According to ChEMBL document CHEMBL2413001, “Exploring pyrimidine-substituted curcumin analogues: design, synthesis and effects on EGFR signaling” (Bioorg Med Chem, 2013):
One block for each compound: values may come before it. Active and inactive are the calls of the source. The calls are words filed in the database; no cut-off is given here.

Experiments:
[1] = test system: HT-29; experiment: Cytotoxicity against human HT-29 cells assessed as growth inhibition after 48 hrs by resazurin assay; format: functional, cell-based; details: for IC50: HT-29, 48 h
Method in brief: (§1)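 HCT116 or HT29 seeded at 2000 cells/well, grown 24 h, then given fresh complete McCoy's 5A (5% FBS, 0.1% DMSO final) containing serial compound concentrations for 48 h. Resazurin was added for 16 h and fluorescence read at ex 544/em 595 nm as a measure of living cells. IC50 was calculated by the Logit approach; values are mean ± SD.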

[2] = test system: HCT-116; experiment: Cytotoxicity against human HCT116 cells assessed as growth inhibition after 48 hrs by resazurin assay; format: functional, cell-based; details: for IC50: HCT-116, 48 h; method in brief: as §1
[3] = test system: HCT-116; experiment: Induction of apoptosis in human HCT116 cells assessed as reduction in Bcl-2 expression at 20 uM after 72 hrs by Western blot analysis; format: functional, cell-based
Method in brief: (§2)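 HCT116 only, seeded at 8 × 10⁴ cells/ml in 15 cm dishes for 24 h, then treated for 72 h at 20 µM or at 5, 10 and 20 µM. Lysed in Triton lysis buffer (pH 7.5) with inhibitors, sonicated, and protein assayed by BCA. Western blots were developed by ECL. Band intensities were normalized to β-actin, as means of three independent experiments; the Bax/Bcl-2 ratio was expressed relative to untreated control.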

[4] = test system: HT-29; experiment: Cell cycle arrest in human HT-29 cells assessed as increase in G2/M population at 20 uM after 24 hrs by flow cytometry relative to control; format: functional
Method in brief: (§3)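 HCT116 or HT29 cells seeded at 4 × 10⁴ cells/ml in 6-well plates and left 24 h to attach, then exposed for 24 h in complete McCoy's 5A (5% FBS) with 0.1% DMSO final, at 5, 10 or 20 µM. Floating and trypsinized cells were pooled, PBS-washed, fixed overnight in 70% ethanol at 4 °C and stained with PI/RNase for 15 min at room temperature. Flow DNA content gave G0/G1, S and G2/M fractions as fold of control, from three independent assays.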

[5] = biological target: Epidermal growth factor receptor (Homo sapiens) (UniProt P00533); experiment: Inhibition of EGFR signaling in human HCT116 cells assessed as induction of p21 WAF-1/CIP-1 expression at 20 uM after 24 hrs by Western blot analysis relative to control; format: cell-based; details: HCT-116
Sequence of Epidermal growth factor receptor (Homo sapiens) (P00533 whole entry): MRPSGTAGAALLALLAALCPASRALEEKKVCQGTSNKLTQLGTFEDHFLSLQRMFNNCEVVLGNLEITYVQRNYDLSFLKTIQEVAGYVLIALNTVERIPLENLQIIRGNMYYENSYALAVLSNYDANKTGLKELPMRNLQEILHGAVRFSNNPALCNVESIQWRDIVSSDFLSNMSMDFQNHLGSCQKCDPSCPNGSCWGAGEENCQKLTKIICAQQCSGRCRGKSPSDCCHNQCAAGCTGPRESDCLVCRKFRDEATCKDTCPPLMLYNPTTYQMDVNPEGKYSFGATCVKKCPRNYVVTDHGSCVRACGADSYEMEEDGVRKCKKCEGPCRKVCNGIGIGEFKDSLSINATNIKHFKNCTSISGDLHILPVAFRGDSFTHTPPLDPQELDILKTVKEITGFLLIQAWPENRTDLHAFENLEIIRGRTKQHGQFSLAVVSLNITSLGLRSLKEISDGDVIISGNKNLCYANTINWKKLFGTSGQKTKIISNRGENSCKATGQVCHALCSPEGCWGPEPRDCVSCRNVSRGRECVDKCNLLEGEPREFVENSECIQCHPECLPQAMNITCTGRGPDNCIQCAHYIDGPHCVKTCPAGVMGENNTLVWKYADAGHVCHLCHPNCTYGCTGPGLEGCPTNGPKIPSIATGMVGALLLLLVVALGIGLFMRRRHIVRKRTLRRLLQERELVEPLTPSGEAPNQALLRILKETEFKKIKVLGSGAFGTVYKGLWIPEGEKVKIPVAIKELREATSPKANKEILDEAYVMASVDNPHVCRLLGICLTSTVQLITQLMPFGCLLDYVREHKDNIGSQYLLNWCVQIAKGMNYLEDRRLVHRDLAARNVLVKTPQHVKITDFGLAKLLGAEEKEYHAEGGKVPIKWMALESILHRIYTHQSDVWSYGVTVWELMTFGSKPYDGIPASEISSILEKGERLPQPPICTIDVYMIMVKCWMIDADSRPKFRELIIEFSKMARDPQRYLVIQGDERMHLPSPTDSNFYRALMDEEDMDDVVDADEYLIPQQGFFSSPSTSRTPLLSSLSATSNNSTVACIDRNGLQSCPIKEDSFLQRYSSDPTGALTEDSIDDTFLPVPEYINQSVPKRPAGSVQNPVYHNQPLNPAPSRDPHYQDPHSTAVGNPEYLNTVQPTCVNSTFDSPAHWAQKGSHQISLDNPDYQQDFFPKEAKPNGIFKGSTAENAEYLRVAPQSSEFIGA

[6] = biological target: Epidermal growth factor receptor (Homo sapiens) (UniProt P00533); experiment: Inhibition of EGFR signaling in human HCT116 cells assessed as effect on CDK2 expression at 20 uM after 24 hrs by Western blot analysis; format: cell-based; details: HCT-116
[7] = test system: HCT-116; experiment: Induction of apoptosis in human HCT116 cells assessed as effect on HSP-90 expression at 20 uM after 72 hrs by Western blot analysis; format: functional, cell-based; method in brief: as §2
[8] = test system: HCT-116; experiment: Induction of apoptosis in human HCT116 cells assessed as ratio of Bax to Bcl-2 expression at 20 uM after 72 hrs by Western blot analysis relative to control; format: functional; method in brief: as §2
[9] = test system: HCT-116; experiment: Induction of apoptosis in human HCT116 cells assessed as PARP cleavage at 20 uM after 72 hrs by Western blot analysis; format: functional, cell-based; method in brief: as §2
[10] = biological target: Epidermal growth factor receptor (Homo sapiens) (UniProt P00533); experiment: Inhibition of EGFR signaling in human HCT116 cells assessed as inhibition of Rb expression at 20 uM after 24 hrs by Western blot analysis; format: cell-based; details: HCT-116
[11] = biological target: Epidermal growth factor receptor (Homo sapiens) (UniProt P00533); experiment: Inhibition of EGFR signaling in human HCT116 cells assessed as inhibition of cyclin E1 expression at 20 uM after 24 hrs by Western blot analysis; format: cell-based; details: HCT-116
[12] = test system: HCT-116; experiment: Induction of apoptosis in human HCT116 cells assessed as caspase-3 activation at 20 uM after 72 hrs by Western blot analysis; format: functional, cell-based; method in brief: as §2
[13] = test system: HCT-116; experiment: Cell cycle arrest in human HCT116 cells assessed as increase in G2/M population at 20 uM after 24 hrs by flow cytometry relative to control; format: functional; method in brief: as §3
[14] = biological target: Epidermal growth factor receptor (Homo sapiens) (UniProt P00533); experiment: Inhibition of EGFR phosphorylation at Tyr1068 residue in human HCT116 cells at 20 uM after 72 hrs by Western blot analysis; format: cell-based; details: HCT-116
Method in brief: (§4)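 HCT116 or HT29 seeded at 8 × 10⁴ cells/ml in 15 cm dishes for 24 h, then treated for 72 h at 20 µM or at 5, 10 and 20 µM. Whole-cell lysates were made in Tris-HCl/NaCl/Triton buffer with phosphatase and protease inhibitors (pH 7.5), sonicated and cleared at 10,000g; protein was measured by BCA. Blots were blocked in 5% milk/TBST and developed by ECL. P-EGFR(Tyr1068) and total EGFR bands were normalized to β-tubulin, as means of three experiments.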

[15] = test system: HT-29; experiment: Inhibition of EGFR protein expression in human HT-29 cells at 20 uM after 72 hrs by Western blot analysis; format: functional, cell-based; method in brief: as §4
[16] = biological target: Epidermal growth factor receptor (Homo sapiens) (UniProt P00533); experiment: Inhibition of EGFR phosphorylation at Tyr1068 residue in human HT-29 cells at 20 uM after 72 hrs by Western blot analysis; format: cell-based; method in brief: as §4
[17] = test system: HCT-116; experiment: Induction of apoptosis in human HCT116 cells assessed as effect on HSP-70 expression at 20 uM after 72 hrs by Western blot analysis; format: functional, cell-based; method in brief: as §2
[18] = biological target: Epidermal growth factor receptor (Homo sapiens) (UniProt P00533); experiment: Inhibition of EGFR signaling in human HCT116 cells assessed as effect on CDK4 expression at 20 uM after 24 hrs by Western blot analysis; format: cell-based; details: HCT-116
[19] = biological target: Epidermal growth factor receptor (Homo sapiens) (UniProt P00533); experiment: Inhibition of EGFR signaling in human HCT116 cells assessed as inhibition of cyclin D1 expression at 20 uM after 24 hrs by Western blot analysis; format: cell-based; details: HCT-116
[20] = test system: HCT-116; experiment: Inhibition of EGFR protein expression in human HCT116 cells at 20 uM after 72 hrs by Western blot analysis; format: functional, cell-based; method in brief: as §4
[21] = test system: HCT-116; experiment: Induction of apoptosis in human HCT116 cells assessed as increase in Bax expression at 20 uM after 72 hrs by Western blot analysis; format: functional, cell-based; method in brief: as §2

SMILES: COc1ccc(/C=C/c2cc(/C=C/c3ccc(OC)c(OC)c3)nc(NCCCO)n2)cc1OC
- growth inhibition (GI) [1]: Dose-dependent effect
- IC50 [1]: 12.8 µM
- growth inhibition (GI) [2]: Dose-dependent effect
- IC50 [2]: 9.9 µM

- fold change (FC) [5]: 20
- inhibition [6]: inactive
- inhibition [10]: inactive
- inhibition [11]: inactive
- inhibition [14]: inactive
- inhibition [16]: inactive
- inhibition [18]: inactive
- inhibition [19]: inactive
SMILES: CCNc1nc(/C=C/c2ccc(OC)c(OC)c2)cc(/C=C/c2ccc(OC)c(OC)c2)n1
- Activity [3]: Active
- fold change (FC) [4]: 1.1
- growth inhibition (GI) [1]: Dose-dependent effect
- IC50 [1]: 38.5 µM
- Activity [7]: inactive
- Ratio [8]: 1.57
- Activity [9]: inactive
- Activity [12]: inactive
- fold change (FC) [13]: 1.03
- growth inhibition (GI) [2]: Dose-dependent effect
- IC50 [2]: 46.4 µM
- inhibition [15]: inactive
- Activity [17]: inactive
- inhibition [20]: inactive
- Activity [21]: Active

SMILES: COc1cc(/C=C/c2cc(/C=C/c3cc(OC)c(OC)c(OC)c3)nc(NCCCO)n2)cc(OC)c1OC
- growth inhibition (GI) [1]: Dose-dependent effect
- IC50 [1]: 12.4 µM
- growth inhibition (GI) [2]: Dose-dependent effect
- IC50 [2]: 7.4 µM
